Reference: ChEMBL document CHEMBL1157382, “Scopularides A and B, cyclodepsipeptides from a marine sponge-derived fungus, Scopulariopsis brevicaulis” (2008)
Active and inactive are the calls of the source. The calls are words filed in the database; no cut-off is given here.

How the values were obtained:
HT-29 = assay: Antitumor activity against human HT29 cells assessed as reduction of viability at 10 ug/ml; type: functional
Summary of the method: (§1)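 Viability was measured in the pancreatic tumor lines Colo357 and Panc89 and the colon tumor line HT29, with compound present at a final concentration of 10 µg/mL. The read-out is percent reduction in cell viability.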

Escherichia coli = assay: Antimicrobial activity against Escherichia coli; type: functional, organism-based
Nakaseomyces glabratus = assay: Antimicrobial activity against Candida glabrata; type: functional, organism-based
Pseudomonas fluorescens = assay: Antimicrobial activity against Pseudomonas fluorescens; type: functional, organism-based
COLO357 = assay: Antitumor activity against human Colo357 cells assessed as reduction of viability at 10 ug/ml; type: functional; summary of the method: as §1
[1] = Antitumor activity against human Panc89 cells assessed as reduction of viability at 10 ug/ml; type: functional; summary of the method: as §1

Structure (SMILES) | Activity (HT-29) | Activity (Escherichia coli) | Activity (Nakaseomyces glabratus) | Activity (Pseudomonas fluorescens) | Activity (COLO357) | Activity [1]
CCCCCCC(C)[C@@H]1CC(=O)NCC(=O)N[C@@H](C(C)C)C(=O)N[C@H](CC(C)C)C(=O)N[C@@H](C)C(=O)N[C@@H](Cc2ccccc2)C(=O)O1 (some centres not stated) [SCOPULARIDE A] | 37% | inactive | inactive | inactive | 36% | 42%
CCCCC(C)[C@@H]1CC(=O)NCC(=O)N[C@@H](C(C)C)C(=O)N[C@H](CC(C)C)C(=O)N[C@@H](C)C(=O)N[C@@H](Cc2ccccc2)C(=O)O1 (some centres not stated) [SCOPULARIDE B] | 24% | inactive | inactive | inactive | 26% | 49%
